Reference: ChEMBL document CHEMBL1126061, “Cyclic RGD peptide analogues as antiplatelet antithrombotics” (J Med Chem, 1992)

Target: Integrin alpha-IIb/beta-3 (Homo sapiens, UniProt P05106+P08514)
Experiment: The compound was tested for the inhibition of fibrinogen receptor
Format: protein-complex assay
Method in brief: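 Solid-phase ELISA: human fibrinogen (10 µg/mL) coated, BSA-blocked; samples plus purified human platelet GPIIbIIIa (40 µg/mL) incubated 1 h at room temperature. Bound receptor detected with anti-GPIIbIIIa antibody AP3 (1 µg/mL, 1 h), then goat anti-mouse HRP (1 h); OPD/H2O2 at pH 5, stopped with H2SO4, absorbance 492-405 nm. IC50 from four-parameter fit; n ≥ 3.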

Integrin alpha-IIb/beta-3, sequence (P05106 27-788 limits assumed): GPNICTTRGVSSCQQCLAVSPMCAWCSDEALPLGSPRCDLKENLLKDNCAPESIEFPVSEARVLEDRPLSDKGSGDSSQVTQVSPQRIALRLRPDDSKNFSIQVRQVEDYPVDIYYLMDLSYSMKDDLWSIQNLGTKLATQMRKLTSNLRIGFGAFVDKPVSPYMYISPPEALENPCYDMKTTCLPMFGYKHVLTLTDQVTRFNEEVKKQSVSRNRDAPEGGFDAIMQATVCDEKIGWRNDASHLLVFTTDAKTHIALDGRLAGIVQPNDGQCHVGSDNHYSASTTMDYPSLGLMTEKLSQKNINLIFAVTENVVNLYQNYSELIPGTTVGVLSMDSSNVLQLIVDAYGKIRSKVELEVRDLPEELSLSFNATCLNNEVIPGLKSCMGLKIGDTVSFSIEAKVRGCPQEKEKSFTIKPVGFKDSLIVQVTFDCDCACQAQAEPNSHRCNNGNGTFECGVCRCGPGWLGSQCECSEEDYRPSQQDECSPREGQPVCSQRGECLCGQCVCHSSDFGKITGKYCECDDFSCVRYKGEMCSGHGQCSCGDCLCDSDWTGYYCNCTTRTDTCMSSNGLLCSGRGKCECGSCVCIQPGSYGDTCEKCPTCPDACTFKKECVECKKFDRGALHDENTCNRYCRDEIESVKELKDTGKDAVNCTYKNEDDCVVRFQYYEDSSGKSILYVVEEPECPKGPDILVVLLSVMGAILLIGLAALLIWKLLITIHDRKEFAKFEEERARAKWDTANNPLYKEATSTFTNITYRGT
Integrin alpha-IIb/beta-3, sequence (P08514 32-887 limits assumed): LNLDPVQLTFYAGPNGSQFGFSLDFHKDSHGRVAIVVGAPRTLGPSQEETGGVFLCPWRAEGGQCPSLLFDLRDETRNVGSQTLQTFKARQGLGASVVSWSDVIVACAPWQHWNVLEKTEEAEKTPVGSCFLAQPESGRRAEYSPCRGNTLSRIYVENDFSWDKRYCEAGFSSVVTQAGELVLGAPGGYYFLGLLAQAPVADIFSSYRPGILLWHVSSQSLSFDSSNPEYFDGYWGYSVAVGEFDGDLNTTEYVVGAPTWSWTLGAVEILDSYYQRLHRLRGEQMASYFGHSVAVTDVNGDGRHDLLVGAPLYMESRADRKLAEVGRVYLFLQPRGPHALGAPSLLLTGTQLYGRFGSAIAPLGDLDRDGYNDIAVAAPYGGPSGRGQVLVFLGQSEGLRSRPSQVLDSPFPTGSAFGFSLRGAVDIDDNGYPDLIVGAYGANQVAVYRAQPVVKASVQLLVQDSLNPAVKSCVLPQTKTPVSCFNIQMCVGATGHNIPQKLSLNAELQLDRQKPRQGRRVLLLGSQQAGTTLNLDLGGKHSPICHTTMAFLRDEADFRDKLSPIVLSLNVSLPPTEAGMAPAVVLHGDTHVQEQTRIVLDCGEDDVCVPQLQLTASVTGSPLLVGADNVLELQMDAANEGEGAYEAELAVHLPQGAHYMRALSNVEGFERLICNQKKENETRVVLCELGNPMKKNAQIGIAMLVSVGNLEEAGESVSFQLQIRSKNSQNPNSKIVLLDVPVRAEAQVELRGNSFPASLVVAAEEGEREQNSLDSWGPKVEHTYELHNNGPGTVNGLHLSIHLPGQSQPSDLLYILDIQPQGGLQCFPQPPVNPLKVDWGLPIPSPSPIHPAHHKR
Integrin alpha-IIb/beta-3, sequence (P08514 891-1039 limits assumed): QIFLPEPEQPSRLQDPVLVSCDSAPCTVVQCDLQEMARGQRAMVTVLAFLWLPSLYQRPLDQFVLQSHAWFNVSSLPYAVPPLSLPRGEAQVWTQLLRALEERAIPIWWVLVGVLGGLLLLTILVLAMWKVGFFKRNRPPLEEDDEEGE

Row | SMILES | IC50
1 | CC(C)(C)C[C@H]1NC(=O)CSC[C@@H](C(=O)O)NC(=O)[C@H](CC(=O)O)NC(=O)CNC(=O)[C@H](CCCN=C(N)N)NC1=O | 22 nM
2 | N=C(N)NCCC[C@@H]1NC(=O)[C@H](CC(=O)O)NC(=O)CSC[C@@H](C(=O)O)NC(=O)[C@H](CC(=O)O)NC(=O)CNC1=O | 25 nM
3 | N=C(N)NCCC[C@@H]1NC(=O)[C@@H](CCCN)NC(=O)CSC[C@@H](C(=O)O)NC(=O)[C@H](CC(=O)O)NC(=O)CNC1=O | 31 nM
4 | N=C(N)NCCC[C@@H]1NC(=O)CNC(=O)[C@@H](Cc2ccccc2)SC[C@@H](C(=O)O)NC(=O)[C@H](CC(=O)O)NC(=O)CNC1=O | 29 nM
5 | N=C(N)NCCC[C@@H]1NC(=O)[C@@H](Cc2ccc(O)cc2)NC(=O)CS(=O)(=O)C[C@@H](C(=O)O)NC(=O)[C@H](CC(=O)O)NC(=O)CNC1=O | 2.1 nM
6 | N=C(N)NCCC[C@@H]1NC(=O)c2cccc(c2)CSC[C@@H](C(=O)O)NC(=O)[C@H](CC(=O)O)NC(=O)CNC1=O | 19 nM
7 | N=C(N)NCCC[C@@H]1NC(=O)CNC(=O)CCSC[C@@H](C(=O)O)NC(=O)[C@H](CC(=O)O)NC(=O)CNC1=O | 75 nM
8 | CC(C)[C@H]1NC(=O)CSC[C@@H](C(=O)O)NC(=O)[C@H](CC(=O)O)NC(=O)CNC(=O)[C@H](CCCNC(=N)N)NC1=O | 17 nM
9 | N=C(N)NCCC[C@@H]1NC(=O)[C@@H](CC(=O)O)NC(=O)CSC[C@@H](C(=O)O)NC(=O)[C@H](CC(=O)O)NC(=O)CNC1=O | 500 nM
10 | N=C(N)NCCC[C@@H]1NC(=O)CNC(=O)CS(=O)(=O)C[C@@H](C(=O)O)NC(=O)[C@H](CC(=O)O)NC(=O)CNC1=O | 18 nM
11 | N=C(N)NCCC[C@@H]1NC(=O)[C@H](CCC(N)=O)NC(=O)CSC[C@@H](C(=O)O)NC(=O)[C@H](CC(=O)O)NC(=O)CNC1=O | 43 nM
12 | CSCC[C@H]1NC(=O)CSC[C@@H](C(=O)O)NC(=O)[C@H](CC(=O)O)NC(=O)CNC(=O)[C@H](CCCNC(=N)N)NC1=O | 28 nM
13 | N=C(N)NCCC[C@@H]1NC(=O)[C@@H](CO)NC(=O)CSC[C@@H](C(=O)O)NC(=O)[C@H](CC(=O)O)NC(=O)CNC1=O | 22 nM
14 | N=C(N)NCCC[C@@H]1NC(=O)[C@@H](CCC(=O)O)NC(=O)CSC[C@@H](C(=O)O)NC(=O)[C@H](CC(=O)O)NC(=O)CNC1=O | 260 nM

Other lines, results leading:

Row | IC50 | SMILES
15 | 11.6 nM | C[C@H](O)[C@H]1NC(=O)CSC[C@@H](C(=O)O)NC(=O)[C@H](CC(=O)O)NC(=O)CNC(=O)[C@H](CCCN=C(N)N)NC1=O
16 | 1.3 nM | C[C@@H](O)[C@@H]1NC(=O)CSC[C@@H](C(=O)O)NC(=O)[C@H](CC(=O)O)NC(=O)CNC(=O)[C@H](CCCN=C(N)N)NC1=O
17 | 6 nM | CC[C@H](C)[C@@H]1NC(=O)CSC[C@@H](C(=O)O)NC(=O)[C@H](CC(=O)O)NC(=O)CNC(=O)[C@H](CCCN=C(N)N)NC1=O
18 | 3.6 nM | CC(C)(C)C[C@@H]1NC(=O)CSC[C@@H](C(=O)O)NC(=O)[C@H](CC(=O)O)NC(=O)CNC(=O)[C@H](CCCNC(=N)N)NC1=O
19 | 15 nM | N=C(N)NCCC[C@@H]1NC(=O)[C@H](CCC(=O)O)NC(=O)CSC[C@@H](C(=O)O)NC(=O)[C@H](CC(=O)O)NC(=O)CNC1=O
20 | 4 nM | N=C(N)NCCC[C@@H]1NC(=O)[C@H](CO)NC(=O)CSC[C@@H](C(=O)O)NC(=O)[C@H](CC(=O)O)NC(=O)CNC1=O
21 | 5.6 nM | NCCC[C@@H]1NC(=O)CSC[C@@H](C(=O)O)NC(=O)[C@H](CC(=O)O)NC(=O)CNC(=O)[C@H](CCCN=C(N)N)NC1=O
22 | 6.8 nM | N=C(N)NCCC[C@@H]1NC(=O)[C@@H](Cc2c[nH]cn2)NC(=O)CSC[C@@H](C(=O)O)NC(=O)[C@H](CC(=O)O)NC(=O)CNC1=O
23 | 4 nM | CSCC[C@@H]1NC(=O)CSC[C@@H](C(=O)O)NC(=O)[C@H](CC(=O)O)NC(=O)CNC(=O)[C@H](CCCNC(=N)N)NC1=O
24 | 4 nM | N=C(N)NCCC[C@@H]1NC(=O)[C@H](Cc2c[nH]c3ccccc23)NC(=O)CSC[C@@H](C(=O)O)NC(=O)[C@H](CC(=O)O)NC(=O)CNC1=O
25 | 12 nM | N=C(N)NCCC[C@@H]1NC(=O)CCNC(=O)CSC[C@@H](C(=O)O)NC(=O)[C@H](CC(=O)O)NC(=O)CNC1=O
